From ChEMBL document CHEMBL1152898, “Synthesis and antitumor activity of some new xanthotoxin derivatives” (Eur J Med Chem, 2009)
Values after ≈ are worked out from the molar mass of the structure shown. Active and inactive are the calls of the source. No cut-off for these calls is given here.

How the values were obtained:
MCF7 = test: Antitumor activity against human MCF7 cells after 72 hrs by MTS assay; format: functional, cell-based
In short: (§1)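 HeLa or MCF-7 cells were grown in Eagle's MEM with Earle's salts, 2 mM L-glutamine, 1.0 mM pyruvate, 0.1 mM NEAA and 10% FBS. MCF-7 medium also had 0.01 mg/mL insulin. Cells were seeded at 10⁴/well and dosed at 24 h, giving final 5, 10, 50, 100 µg/mL in 2.5% DMSO. After 72 h, MTS was read at 3 h with pre-reagent absorbance subtracted. Triplicates were compared with 2.5% DMSO controls.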

HeLa [1] = test: Antitumor activity against human HeLa cells after 72 hrs by MTS assay; format: functional, cell-based; in short: as §1
HeLa [2] = test: Antitumor activity against human HeLa cells assessed as cell viability at 5 ug/ml after 72 hrs by MTS assay; format: functional; details: read-out: Activity; in short: as §1
HeLa [3] = test: Antitumor activity against human HeLa cells assessed as cell viability at 10 ug/ml after 72 hrs by MTS assay; format: functional; details: read-out: Activity; in short: as §1
HeLa [4] = test: Antitumor activity against human HeLa cells assessed as cell viability at 50 ug/ml after 72 hrs by MTS assay; format: functional; details: read-out: Activity; in short: as §1
HeLa [5] = test: Antitumor activity against human HeLa cells assessed as cell viability at 100 ug/ml after 72 hrs by MTS assay; format: functional; details: read-out: Activity; in short: as §1

Compound | Activity (MCF7) | IC50 (HeLa [1]) [µg/mL] | viability at 5 µg/mL (HeLa [2]) [%] | viability at 10 µg/mL (HeLa [3]) [%] | viability at 50 µg/mL (HeLa [4]) [%] | viability at 100 µg/mL (HeLa [5]) [%]
COc1c2occc2c(/N=C/c2cccs2)c2ccc(=O)oc12 | inactive | 7.2 (≈ 22.1 µM) | 70 | 53 | 32 | 28
CCNC(=S)Nc1c2ccoc2c(OC)c2oc(=O)ccc12 | inactive | 23 (≈ 72.2 µM) | 101 | 70 | 35 | 41
COc1c2occc2cc2ccc(=O)oc12 [METHOXSALEN] | inactive | 7.6 (≈ 35.2 µM) | 62 | 51 | 21 | 16
COc1c2occc2c(NC(=S)NCc2ccccc2)c2ccc(=O)oc12 | inactive | 7.5 (≈ 19.7 µM) | 74 | 56 | 34 | 35
COc1c2occc2c(N2C(=O)CSC2c2ccc(Br)cc2)c2ccc(=O)oc12 (stereo not given) | inactive | 40 (≈ 84.7 µM) | 82 | 91 | 26 | 26
